Experiment [1] deals with T1, Muscarinic acetylcholine receptor M1 (Homo sapiens) (UniProt P11229).
T1 sequence (whole entry): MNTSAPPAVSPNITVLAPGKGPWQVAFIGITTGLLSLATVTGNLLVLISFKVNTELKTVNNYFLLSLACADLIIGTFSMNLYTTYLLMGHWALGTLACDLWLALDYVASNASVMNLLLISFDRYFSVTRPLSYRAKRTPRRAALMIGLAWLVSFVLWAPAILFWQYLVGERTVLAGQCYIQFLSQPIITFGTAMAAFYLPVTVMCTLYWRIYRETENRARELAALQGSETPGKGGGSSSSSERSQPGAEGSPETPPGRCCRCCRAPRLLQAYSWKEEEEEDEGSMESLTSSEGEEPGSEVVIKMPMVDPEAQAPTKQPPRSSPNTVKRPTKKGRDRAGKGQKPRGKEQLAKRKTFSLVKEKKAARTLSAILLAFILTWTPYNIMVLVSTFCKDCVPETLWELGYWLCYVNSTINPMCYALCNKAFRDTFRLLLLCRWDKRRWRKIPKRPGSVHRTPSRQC
As to the kind of experiment: Positive allosteric modulation of human muscarinic M1 receptor expressed in CHO Flp-In cells assessed as functional cooperativity with acetylcholine measured as IP1 accumulation after 1 hr by HTRF method. The class given is cell-based. An outline of the steps: (§1)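 Suspended Flp-In CHO cells stably expressing hM1, stimulated at 10⁶ cells/ml in HEPES buffer with 50 mM LiCl, pH 7.4, using increasing ACh with or without increasing modulator, 1 h at 37 °C, 5% CO2. IP1 read by HTRF (665/590 nm ratio). Curves fitted globally to the operational model of allosterism, with KB fixed from binding. Mean ± SEM, ≥3 experiments in duplicate.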
On the technique in general: In TR-FRET formats the signal depends on donor and acceptor labels being close together.

For experiment [2], the target named is T1, Muscarinic acetylcholine receptor M1 (Homo sapiens). As to the kind of experiment: Allosteric agonist activity at human muscarinic M1 receptor expressed in CHO Flp-In cells assessed as intrinsic activity measured as IP1 accumulation after 1 hr by HTRF method. The class given is functional, cell-based. An outline of the steps:
as §1

Experiment [3] concerns the target T2, Muscarinic acetylcholine receptor M2 (Homo sapiens) (UniProt P08172).
T2 sequence (whole entry): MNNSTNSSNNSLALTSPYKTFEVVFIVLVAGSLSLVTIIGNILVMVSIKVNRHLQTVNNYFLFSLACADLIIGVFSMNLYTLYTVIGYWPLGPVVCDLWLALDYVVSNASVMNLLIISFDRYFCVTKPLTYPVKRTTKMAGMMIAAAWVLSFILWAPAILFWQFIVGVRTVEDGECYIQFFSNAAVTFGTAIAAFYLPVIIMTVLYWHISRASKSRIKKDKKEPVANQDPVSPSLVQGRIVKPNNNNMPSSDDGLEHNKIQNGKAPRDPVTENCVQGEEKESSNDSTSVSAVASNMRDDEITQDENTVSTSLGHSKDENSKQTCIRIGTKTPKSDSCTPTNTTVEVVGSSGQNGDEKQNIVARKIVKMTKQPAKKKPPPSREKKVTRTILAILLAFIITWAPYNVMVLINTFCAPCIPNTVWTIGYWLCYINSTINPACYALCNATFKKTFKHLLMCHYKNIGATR
As to the kind of experiment: Displacement of [3H]NMS from human muscarinic M2 receptor expressed in CHO Flp-In cells up to 10 uM after 1 hr by microbeta liquid scintillation counting-based radioligand binding assay. In kind it is cell-based. The gist of the method: (§2)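 Whole Flp-In CHO cells expressing hM2, hM3, hM4 or hM5 were incubated with [3H]NMS, ACh and modulator up to 10 μM in HEPES-buffered saline pH 7.4, 1 h at 37 °C. Bound radioactivity was counted by scintillation after two ice-cold saline washes.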

For experiment [4], the target named is Muscarinic acetylcholine receptor M3 (Homo sapiens) (UniProt P20309). As to the kind of experiment: Displacement of [3H]NMS from human muscarinic M3 receptor expressed in CHO Flp-In cells up to 10 uM after 1 hr by microbeta liquid scintillation counting-based radioligand binding assay. In kind it is cell-based. The gist of the method: as §2
Background: Loss of bound radioactivity is the signal in a displacement assay; it reports binding, not function.

Experiment [5] deals with T3, Muscarinic acetylcholine receptor M4 (Homo sapiens) (UniProt P08173).
T3 sequence (whole entry): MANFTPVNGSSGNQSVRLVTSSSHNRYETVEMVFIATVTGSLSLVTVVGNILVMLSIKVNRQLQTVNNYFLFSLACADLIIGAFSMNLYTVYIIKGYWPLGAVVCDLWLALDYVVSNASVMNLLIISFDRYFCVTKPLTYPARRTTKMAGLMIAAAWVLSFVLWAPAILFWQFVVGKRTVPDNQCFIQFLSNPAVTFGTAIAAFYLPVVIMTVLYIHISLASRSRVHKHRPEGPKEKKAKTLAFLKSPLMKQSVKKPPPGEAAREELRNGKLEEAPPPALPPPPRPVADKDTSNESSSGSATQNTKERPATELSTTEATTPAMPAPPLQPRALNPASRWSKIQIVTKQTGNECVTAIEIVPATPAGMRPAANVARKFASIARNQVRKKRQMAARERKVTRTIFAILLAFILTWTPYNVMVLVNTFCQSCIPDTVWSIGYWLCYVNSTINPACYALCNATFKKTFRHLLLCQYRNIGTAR
As to the kind of experiment: Displacement of [3H]NMS from human muscarinic M4 receptor expressed in CHO Flp-In cells up to 10 uM after 1 hr by microbeta liquid scintillation counting-based radioligand binding assay. The class given is cell-based. The gist of the method: as §2

In experiment [6] the target is T4, Muscarinic acetylcholine receptor M5 (Homo sapiens) (UniProt P08912).
T4 sequence (whole entry): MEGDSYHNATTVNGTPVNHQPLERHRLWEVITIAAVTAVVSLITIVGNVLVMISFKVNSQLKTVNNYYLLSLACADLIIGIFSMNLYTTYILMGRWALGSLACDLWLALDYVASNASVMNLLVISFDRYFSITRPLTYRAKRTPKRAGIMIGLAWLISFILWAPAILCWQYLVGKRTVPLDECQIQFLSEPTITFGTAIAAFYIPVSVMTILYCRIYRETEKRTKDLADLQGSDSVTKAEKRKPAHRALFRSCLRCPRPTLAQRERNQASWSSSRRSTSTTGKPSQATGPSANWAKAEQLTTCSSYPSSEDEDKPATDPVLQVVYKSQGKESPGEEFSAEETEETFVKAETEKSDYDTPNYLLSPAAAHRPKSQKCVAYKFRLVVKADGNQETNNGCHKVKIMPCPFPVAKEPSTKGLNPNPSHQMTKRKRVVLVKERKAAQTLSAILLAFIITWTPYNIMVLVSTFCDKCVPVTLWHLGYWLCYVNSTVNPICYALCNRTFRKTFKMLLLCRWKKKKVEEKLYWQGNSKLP
As to the kind of experiment: Displacement of [3H]NMS from human muscarinic M5 receptor expressed in CHO Flp-In cells up to 10 uM after 1 hr by microbeta liquid scintillation counting-based radioligand binding assay. The class given is cell-based. An outline of the steps:
as §2

Experiment [7] has as its target T1, Muscarinic acetylcholine receptor M1 (Homo sapiens). As to the kind of experiment: Displacement of [3H]NMS from human muscarinic M1 receptor expressed in CHO Flp-In cells after 1 hr by microbeta liquid scintillation counting-based radioligand binding assay. The class given is cell-based. The gist of the method:
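Intact adherent Flp-In CHO cells expressing hM1 (10⁴ cells/well), incubated with 0.2 nM [3H]NMS, varying ACh and modulator in HEPES-buffered saline pH 7.4 for 1 h at 37 °C. Washed with ice-cold 0.9% NaCl, then scintillation counted. Fitted to an allosteric ternary complex model with [3H]NMS KA 0.2 nM. Mean ± SEM, ≥3 experiments in duplicate.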

This is an account of results in ChEMBL document CHEMBL3758148, “4-Phenylpyridin-2-one Derivatives: A Novel Class of Positive Allosteric Modulator of the M1 Muscarinic Acetylcholine Receptor” (J Med Chem, 2016).

The source made the active and inactive calls. No cut-off for these calls is given here.

Muscarinic acetylcholine receptor M3 (Homo sapiens), sequence (P20309 whole entry, looked up): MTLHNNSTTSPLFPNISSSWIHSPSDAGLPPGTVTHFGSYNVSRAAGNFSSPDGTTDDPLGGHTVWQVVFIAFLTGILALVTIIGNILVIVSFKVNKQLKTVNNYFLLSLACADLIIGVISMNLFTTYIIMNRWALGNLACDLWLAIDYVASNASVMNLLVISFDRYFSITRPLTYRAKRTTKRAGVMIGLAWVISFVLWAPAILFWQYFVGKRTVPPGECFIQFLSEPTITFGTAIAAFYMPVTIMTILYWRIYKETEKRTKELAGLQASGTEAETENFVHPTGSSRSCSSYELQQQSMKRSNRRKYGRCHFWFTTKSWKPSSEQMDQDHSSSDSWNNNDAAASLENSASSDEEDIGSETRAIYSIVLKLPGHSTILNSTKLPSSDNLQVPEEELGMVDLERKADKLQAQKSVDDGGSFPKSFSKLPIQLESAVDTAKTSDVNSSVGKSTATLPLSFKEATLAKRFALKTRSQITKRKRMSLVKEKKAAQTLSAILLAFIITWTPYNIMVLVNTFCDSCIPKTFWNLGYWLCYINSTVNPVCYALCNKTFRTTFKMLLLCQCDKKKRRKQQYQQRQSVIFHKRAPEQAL

As to `COc1ccc(Cn2cc(C(=O)O)c(=O)c3ccccc32)cc1`, in experiment [1], the log(activity) was 1.84. Further, in experiment [2], the Intrinsic activity was found to be 0.22. Besides, the log(IA) in experiment [2] was -0.6. For the same molecule, the result in experiment [3], in experiment [4], in experiment [5] and in experiment [6] was inactive.
In the case of `Cn1cc(-c2ccc(COc3ccccc3-c3ccn([C@H]4CCCC[C@@H]4O)c(=O)c3)cc2)cn1` (racemic), the log(activity) in experiment [1] was 2.3. Besides, the Intrinsic activity in experiment [2] stood at 0.21. Besides, the log(IA) in experiment [2] was -0.68. Besides, the result in experiment [3], in experiment [4], in experiment [5] and in experiment [6] was inactive. The same molecule returned a Kb in experiment [7] of 43 µM. For the same molecule, the pKb in experiment [7] turned out to be 4.37.

What is called pKb is the Kb on a negative log10 scale, so that one unit is a factor of ten.
